Activity calls are given as the source filed them. The calls are words filed in the database; no cut-off is given here.
Legend:
[1] = biological target: T1, Ribonuclease pancreatic (Bos taurus, UniProt P61823); test: Inhibition of bovine pancreatic RNase A by spectrophotometric method
T1 sequence (P61823 whole entry): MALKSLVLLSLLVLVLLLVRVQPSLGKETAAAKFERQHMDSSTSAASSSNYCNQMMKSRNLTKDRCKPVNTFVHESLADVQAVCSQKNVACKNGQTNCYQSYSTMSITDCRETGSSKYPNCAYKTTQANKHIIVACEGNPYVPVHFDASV
How it was run: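 Bovine pancreatic RNase A; spectrophotometric initial-velocity assay with 2′,3′-cCMP substrate in 0.1 M Mes-NaOH pH 6.0, 0.1 M NaCl. Ki taken from Dixon plots (1/V vs [I]) by the competitive equation; at least three repeats per set.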

[2] = biological target: T2, Ribonuclease pancreatic (Bos taurus) (UniProt P61823); test: Inhibition of bovine pancreatic RNase A assessed as effect on tRNA degradation by agarose gel based assay
T2 sequence (whole entry): T1 sequence (P61823 whole entry)
How it was run: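 Qualitative gel: RNase A (stock 6.87 µM; 1.37 µM in figure) preincubated 3 h with compound at three levels (0.10–0.31 or 0.13–0.40 mM). Aliquots then mixed with yeast tRNA (5 mg/mL stock) for 30 min, run on 1.1% agarose gel, and residual tRNA stained with ethidium bromide under UV.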

[3] = biological target: T2, Ribonuclease pancreatic (Bos taurus); test: Inhibition of bovine pancreatic RNase A ribonucleolytic activity assessed as reduction of tRNA degradation at 0.32 mM by precipitation assay relative to control; set-up: scale not given: the % may be the effect or the level left
How it was run: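 Bond precipitation assay: RNase A (1.10 µM) preincubated with compound (0.32 mM) 2 h at 37 °C. Then tRNA added in Tris-HCl pH 7.5 with 5 mM EDTA and 0.5 mg/mL HSA, 30 min at 25 °C. Quenched with ice-cold perchloric acid/uranyl acetate, 30 min on ice, centrifuged; supernatant A260 compared with control.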

[4] = biological target: T2, Ribonuclease pancreatic (Bos taurus); test: Inhibition of bovine pancreatic RNase A assessed as effect on tRNA degradation at 0.14 mM by agarose gel based assay
How it was run: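 Comparative gel: RNase A (stock 6.29 µM; 1.26 µM in figure) preincubated 3 h with compound (0.14 mM). Aliquots then mixed with yeast tRNA (5 mg/mL stock) for 30 min, run on 1.1% agarose gel, and residual tRNA viewed by ethidium bromide under UV.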

Ki [1] [µM]	Activity [2]	Activity [3] [%]	Activity [4]	Structure (SMILES)
7.1				O=c1ccn([C@@H]2O[C@H](CO)[C@@H](O)[C@H]2OP(=O)(O)O)c(=O)[nH]1
77	Active	30		CCOC(=O)C1CCN(C[C@H]2O[C@@H](n3ccc(=O)[nH]c3=O)[C@H](O)[C@@H]2O)CC1
0.041				Cc1cn([C@H]2C[C@H](O)[C@@H](COP(=O)(O)OP(=O)(O)O[C@H]3[C@@H](O)[C@H](n4cnc5c(N)ncnc54)O[C@@H]3CO)O2)c(=O)[nH]c1=O
	Active	5	Active	Cc1cn([C@H]2C[C@H](O)[C@@H](CN3CCCCC3)O2)c(=O)[nH]c1=O
	Active	5	Active	Cc1cn([C@H]2C[C@H](O)[C@@H](CN3CCCC3)O2)c(=O)[nH]c1=O
	Active	12	Active	O=c1ccn([C@@H]2O[C@H](CN3CCCC3)[C@@H](O)[C@H]2O)c(=O)[nH]1

More lines, now with the values behind:

Structure (SMILES)	Ki [1] [µM]	Activity [2]	Activity [3] [%]	Activity [4]
O=c1ccn([C@@H]2O[C@H](CO)[C@@H](OP(=O)(O)O)[C@@H]2O)c(=O)[nH]1	6			
O=c1ccn([C@@H]2O[C@H](CN3CCCCC3)[C@@H](O)[C@H]2O)c(=O)[nH]1		Active	12	Active
O=c1ccn([C@@H]2O[C@H](CN3CCOCC3)[C@@H](O)[C@H]2O)c(=O)[nH]1		Active	12	Active
Nc1ccn([C@@H]2O[C@H](CO)[C@@H](OP(=O)(O)O)[C@H]2O)c(=O)n1	103			
O=c1ccn([C@@H]2O[C@H](CO)[C@@H](OP(=O)(O)O)[C@H]2O)c(=O)[nH]1	82			

From ChEMBL document CHEMBL1140896, “Morpholino, piperidino, and pyrrolidino derivatives of pyrimidine nucleosides as inhibitors of ribonuclease A: synthesis, biochemical, and crystallographic evaluation” (J Med Chem, 2009)
